FLuc inh counter: firefly luciferase enzyme inhibitors, primary screen, artefact control for luciferase-based inhibitor screens, biochemical, luminescence, ATPLite. 200,000 tested, 1.5% active. Luciferin 4-monooxygenase (Photinus pyralis), P08659. 10 min. inhibition, % at 10 µM;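 active means inhibition above about 50% when tested at 10 µM, limit read from the data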
Target sequence (P08659 whole entry, looked up): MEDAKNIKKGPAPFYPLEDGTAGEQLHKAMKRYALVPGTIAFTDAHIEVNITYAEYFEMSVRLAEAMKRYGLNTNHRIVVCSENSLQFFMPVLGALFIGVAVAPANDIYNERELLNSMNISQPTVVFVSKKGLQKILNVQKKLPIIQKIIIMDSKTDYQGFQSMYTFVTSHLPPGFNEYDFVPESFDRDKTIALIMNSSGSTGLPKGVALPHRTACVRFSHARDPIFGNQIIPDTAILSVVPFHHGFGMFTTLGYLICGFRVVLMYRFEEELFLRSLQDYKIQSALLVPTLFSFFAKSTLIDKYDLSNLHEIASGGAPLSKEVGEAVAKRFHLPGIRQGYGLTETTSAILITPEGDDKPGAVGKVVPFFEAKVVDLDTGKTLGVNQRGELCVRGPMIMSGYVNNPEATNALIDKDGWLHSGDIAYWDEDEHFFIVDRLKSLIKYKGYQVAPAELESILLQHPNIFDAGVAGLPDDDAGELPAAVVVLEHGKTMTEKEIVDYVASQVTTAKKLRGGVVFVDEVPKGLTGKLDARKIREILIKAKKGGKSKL
FLuc stim CS: FLuc activators, initial screening, artefact control for FLuc-dependent activation tests, biochemical, ATPlite luminescence; ATPlite luciferase biochemical, 10 min; 0 = ATP-free wells, 1 = DMSO control; Luciferin 4-monooxygenase (Photinus pyralis), P08659; activation factor at 10 µM; 200,000 tested, under 10 active;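 active means luciferase activation factor, scaled between plate controls, of at least 2 with compound at 10 µM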
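test system = cell-free luciferase reagent | medium = PBS as buffer for the ATP substrate | dosing = test compounds dosed from 2 mM stocks in 100% DMSO | incubation = 10 min at ambient temperature | detection = luminescence measurement of luciferase light output | benchmarks = low control with PBS replacing ATP, high control enzyme plus ATP without compound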
NF-kB neuron act: activators of NF-kB expression in neurons, primary screen, cell-based, HTS. human neuronal cells, NF-kB reporter expression; hits give high values. fold change at 12.5 µM. 190,000 tested, 1.6% active; in the data active means fold change above about 3.3
APP 5UTR inh: inhibitors of APP translation via 5'UTR reporter, primary screen, APP 5'UTR luciferase, SH-SY5Y cells; SH-SY5Y APP 5'UTR-luciferase reporter, luminescence; 190,000 tested, 0.82% active; AID 1285, 2008; inhibition, % at 2 µM;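 active means inhibition above a set limit, derived from the sample mean plus 3 SD, cut at about 45% in these data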
STAT1 activator: STAT1 signaling activators, primary screen, cell-based, HTS, luciferase reporter; NIH 3T3 STAT1-luciferase reporter, IFN-gamma, luminescence; 100% = IFN-gamma alone, no compound; activation (% of control), % at 5.5 µM; 200,000 tested, 2.6% active; AID 932, 2007;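 active means activation above the screen-wide mean activation plus 3 SD, cut at about 130% in these data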;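 further: raw ratio to IFN-gamma control signal so 100% means no change and 0% no light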
APP 5'UTR act: activators of APP 5'UTR luciferase reporter, primary screen, SH-SY5Y cells. SH-SY5Y APP 5'UTR luciferase reporter, luminescence; zero percent = DMSO vehicle wells. AID 1276, 2008. activation, % at 2 µM. 190,000 tested, 1% active;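 active means activation above a set limit, based on mean plus 3 SD of controls, cut at about 140% in these data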
* = called active by the depositor; / = no result given. An excerpt weighted towards active compounds, which were near 4.8% of everything screened.

SMILES	FLuc inh counter	FLuc stim CS	NF-kB neuron act	APP 5UTR inh	STAT1 activator	APP 5'UTR act
CCOC(=O)c1[nH]c(C)c(C(=O)Nc2ccccc2F)c1C	-7.2	1.1	2.05	62.4*	123.0	-62.4
CN(C(=O)CCn1c(=S)oc2ccccc21)c1ccc(F)cc1	-4.6	1	1.13	2.9	97.5	-2.9
COc1ccc(-n2ccc(-c3nn(-c4cccc(C(F)(F)F)c4)ccc3=O)n2)cc1	-6.9	1.1	1.18	-5.8	96.5	5.8
CCOc1ccc(-c2nnc(-c3cccs3)o2)cc1	65.1*	0.3	4.23*	-132.6	72.0	132.6
Cc1cc(CN2CCN(CCC#N)CC2)c(O)c(C2(C)CCCCC2)c1	-3.6	1	1	0.7	91.7	-0.7
Cc1ccc(NC(=O)C(=O)Nc2ccc(C)cn2)nc1	4.3	1	2.63	-23.2	116.8	23.2
COc1cc(C(=S)N2CCOCC2)ccc1OC(=O)/C=C/c1ccco1	1.4	1	0.94	22.0	105.3	-22.0
CCOC(=O)C(=O)/C(=C\N(C)C)c1onc(-c2c(Cl)cccc2Cl)c1C(=O)OC	1.5	1	1.11	-13.1	93.5	13.1
O=C(Nc1ccc2c(c1)OCO2)c1noc2c1CCCCC2	57.3*	0.4	7.71*	-178.4	142.0*	178.4*
COc1cc(-n2nnnc2SC)c(OC)cc1Cl	-9.3	1.1	3.58*	5.8	97.5	-5.8
S=C(Nc1ccc(Cl)c(Cl)c1)N1CCOCC1	-1.7	1	1.26	17.6	103.5	-17.6
O=C(Nc1ccc2c(c1)nc1n2CCSC1)c1ccccc1	79.9*	0.2	3.33*	-119.8	116.2	119.8
COc1ccc(C(=O)Nc2ccccc2C(N)=O)cc1	73.5*	0.3	3.13	-91.0	118.6	91.0
O=C(COc1ccccc1-c1ccccc1)N/N=C/c1ccc2ccccc2c1	-6.4	1.1	3.08	96.3*	101.7	-96.3
O=c1c2sc(-c3ccccc3)cc2nc2n1CCC2	54.8*	0.5	3.9*	-125.1	106.5	125.1
COC(=O)C(NC(=O)c1ccc(Cl)cc1)(Nc1nc(C)cs1)C(F)(F)F (configuration not stated)	-0.3	1	1.01	-9.9	97.3	9.9
Cc1ccc([N+](=O)[O-])c(OCCN2CCC(Cc3ccccc3)CC2)c1	-0.8	1	1.08	24.1	99.2	-24.1
N#CC(C#N)=C1C=CC=CN1/C(=C\c1ccccc1Cl)C(=O)c1ccccc1	-7.3	1.1	0.68	92.3*	68.0	-92.3
CC1CC1c1ccc(/C=C(\C#N)C(=O)Nc2ccc(Cl)cc2)o1 (configuration not stated)	5.1	0.9	1.1	-115.7	140.9*	115.7
Cc1ccc(S(=O)(=O)N2CCOCC2)cc1NC(=O)COC(=O)CNC(=O)c1ccc(C(C)(C)C)cc1	81.0*	0.2	1.2	-25.2	98.6	25.2
CCOC(=O)c1[nH]c2ccc(C)cc2c1N	51.2*	0.5	3.53*	-111.2	119.7	111.2
Cc1cccc(-n2c(CCCN3C(=O)c4ccccc4C3=O)nc3ccccc3c2=O)n1	-1.8	1	1.27	-8.1	99.2	8.1
Cc1cc(NC(=O)c2cc(-c3cccs3)on2)no1	11.1	0.9	1.95	-9.7	110.0	9.7
O=C(O)c1ccc2nc(-c3ccccc3)sc2c1	44.5	0.6	9.09*	-43.6	67.7	43.6
CC1C/C(=C\c2cccnc2)C(=O)/C(=C/c2cccnc2)C1 (configuration not stated)	-2.6	1	0.23	96.5*	78.8	-96.5
SMILES	FLuc inh counter	FLuc stim CS	NF-kB neuron act	APP 5UTR inh	STAT1 activator	APP 5'UTR act
CN1C(=O)CSc2ccc(NC(=O)Nc3ccccn3)cc21	19.8	0.8	1.44	-28.9	142.4*	28.9
O=C(NCC1CCCO1)C(Cc1ccccc1)N1C(=O)C2C3C=CC(C4CC34)C2C1=O (configuration not stated)	0.5	1	0.62	-10.2	83.1	10.2
Nc1nc(-c2ccc(C(=O)O)cc2)cs1	-3.7	1	1.19	-40.1	100.9	40.1
Brc1ccc(-c2nnc3n2-c2ccccc2CC3)cc1	-6.0	1.1	1.02	-8.5	97.8	8.5
CC(=O)N(c1ccccc1)c1nnc(-c2cnc(C)cn2)s1	7.7	0.9	3.48*	-136.9	127.4	136.9*
Cc1ccc(OCc2nn3c(-c4n[nH]c5c4CCC5)nnc3s2)cc1	-3.1	1	/	/	/	/
O=C(CN1C(=O)COc2ccc(S(=O)(=O)N3CCCC3)cc21)NC1CCCCCCC1	2.4	1	1.1	-10.6	102.4	10.6
Cc1ccnc2nc(C(=O)OCCOc3ccc(Cl)cc3)nn12	-3.1	1	1.39	-4.4	94.2	4.4
Cc1ccc(/C=N\Nc2nc3ccc(Cl)cc3[nH]2)o1	26.5	0.7	3.73*	-73.4	136.3*	73.4
Cc1cc(NCCCN2CCOCC2)n2nc(C)c(-c3ccccc3)c2n1	-5.2	1.1	1.03	-3.6	91.4	3.6
Cc1ccc(NC(=O)c2cc([N+](=O)[O-])ccc2NCc2cccnc2)cc1	-6.3	1.1	0.76	0.2	102.5	-0.2
OC(c1ccccc1)(c1ccc(F)cc1)C(c1ccccc1)N1CCOCC1 (configuration not stated)	-1.9	1	0.79	0.3	96.2	-0.3
COc1ccc(OC)c(/C=N/N(C)c2ccccc2)c1	12.2	0.9	2.36	-24.9	136.8*	24.9
CCOc1ccccc1NC(=S)NCCc1ccccc1	-1.0	1	1.01	-22.4	91.5	22.4
O=C(Nc1cccc(NC(=O)c2ccccc2[N+](=O)[O-])n1)c1ccccc1[N+](=O)[O-]	-9.1	1.1	0.85	1.6	94.9	-1.6
Cn1c(=O)[nH]c(=O)c2c1nc(Br)n2CC(O)COc1ccc(Cl)cc1 (configuration not stated)	-4.0	1	0.7	-7.6	77.5	7.6
O=C(O)CC/C(=C\c1cc([N+](=O)[O-])ccc1Cl)c1nc2ccccc2s1	-2.4	1	1.02	-4.4	86.7	4.4
Cc1ccc(C2=NNC(c3cccc(F)c3)S2)cc1 (configuration not stated)	84.0*	0.2	3.41*	-165.0	54.6	165.0*
COc1ccc(C(=O)Nc2ccc(O)cc2C(=O)O)cc1	63.4*	0.4	1	19.1	78.7	-19.1
COc1ccc(-c2cnc3c(c2)CCC3(C#N)C#N)cc1	-3.6	1	2.23	62.5*	112.4	-62.5
CC1(NC(=O)CC[N+](C)(C)CCO)CS(=O)(=O)CC1S(=O)(=O)[O-] (configuration not stated)	4.6	1	0.98	-6.3	102.9	6.3
COc1ccccc1CNC(=O)CSc1ccc(-c2cccc([N+](=O)[O-])c2)nn1	-2.0	1	0.87	-3.8	87.6	3.8
C/C(=N\NC(=O)C1(C)CC1(Br)Br)c1ccc(NC(=O)C2CCC2)cc1 (configuration not stated)	-3.7	1	1.04	10.4	97.4	-10.3
Nc1ccc2oc(-c3ccc4nc[nH]c4c3)nc2c1	83.2*	0.2	1.34	-10.9	131.8*	10.9

From PubChem
